Screens as filed in PubChem.
Hits are enriched below; roughly 2.7% of the tested compounds scored in any of these assays.
14-3-3 Bad PPI: disrupts binding of bovine 14-3-3 zeta to phospho-Bad peptide; inhibition, % at 21.7 µM; P63103; TR-FRET 14-3-3zeta/Dy647-pBad peptide displacement, 1 h; 220,000 tested, 0.71% active;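 active = inhibition above about 70%, limit read from the data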
Target sequence (P63103 whole entry, looked up): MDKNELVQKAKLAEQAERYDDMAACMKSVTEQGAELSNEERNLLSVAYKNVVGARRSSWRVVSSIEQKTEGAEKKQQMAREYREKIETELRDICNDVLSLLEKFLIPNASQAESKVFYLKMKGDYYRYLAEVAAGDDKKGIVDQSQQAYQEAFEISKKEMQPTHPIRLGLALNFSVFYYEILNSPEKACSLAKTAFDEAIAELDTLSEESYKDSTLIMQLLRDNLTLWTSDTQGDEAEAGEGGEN
Wee1 degr inh: human Wee1 degradation inhibition, primary screen; HeLa Luc-Wee1K328M stability, luciferase luminescence; 100% = proteasome inhibitor MG132 effect; 220,000 tested, 1.2% active; AID 1321; reporter increase, % at 5 µM; P30291;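 active = activation above the mean of all tested compounds plus 3 SD, set per screening run, cut at about 8.8% in these data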;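 note: cells exposed to compound for 20 h before luminescence read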
Mdm2 ligase inh: inhibitors of human Mdm2 E3 ubiquitin ligase; Q00987; 210,000 tested, 0.11% active; cell-based MDM2 ubiquitination luciferase reporter, 2 h; 0 = plate control, 100 = twice control, blank-subtracted; signal enhancement, % at 5 µM;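 active = signal enhancement of 30% or more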;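 note: luminescence tracks abundance of the self-degrading MDM2-luciferase fusion protein; higher signal means inhibition of MDM2 E3 ligase activity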
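System: stable MDM2–luciferase fusion reporter cells / Input: 2000 cells seeded into each well / Schedule: 4 h settle plus 2 h compound, 37 °C / Compound: single-point 5 µM / Buffer or medium: cells held in DMEM / Benchmarks: control and blank well means / Evaluation: percent signal gain over controls, blank-subtracted / Measured by: luciferase luminescence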
TbHK1 inh: blocks Trypanosoma brucei hexokinase 1 activity; recombinant TbHK1, G6PDH-coupled NADH A340; inhibition, % at 10 µM; 220,000 tested, 0.11% active; AID 1430;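 active = inhibition of 50% or more in the single-dose primary screen; inactive = inhibition below 50%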
Hck-Nef inh: inhibitors of human Hck kinase activated by Nef | P08631 | Recombinant Hck-YEEI plus Nef, Z-Lyte FRET kinase assay | inhibition, % at 20 µM | 220,000 tested, 0.68% active;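 active = Hck-Nef kinase inhibition above about 50%, limit read from the data; inactive = inhibition below that limit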
Hck Nef conf: confirmation of Hck-Nef kinase inhibitors; shares compounds with Hck-Nef inh; Recombinant Hck-YEEI:Nef, Z-Lyte FRET kinase assay; calls only at 10 µM; 1,300 tested, 28% active;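 active = average inhibition of at least 50%, with Z-scores no higher than 3 in both the phospho-tyrosine peptide and fluorescence counterscreens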
Each line names hits and unclear results; the compound was inactive in the other large screens (follow-up assays come after a bar, where shown); [ ] = another dose, or the depositor's remark.

CCOC(=O)c1oc2ccccc2c1NC(=O)CN1CCOCC1	none
CCOC(=O)c1cc(CC)sc1NC(=O)COc1ccc2c(C)cc(=O)oc2c1	Hck-Nef inh 54.7 | Hck Nef conf inactive
COc1ccc(NC(=O)CSc2c(C)nn(-c3nnc(C)c(=O)[nH]3)c2C)cc1	Hck-Nef inh 108 | Hck Nef conf inactive
COc1ccccc1NC(=O)c1cc2c(s1)-c1ccccc1S(=O)(=O)C2	Hck-Nef inh 52.2 | Hck Nef conf inactive
COc1ccc(CCN(C)CCCC(C#N)(c2ccc(OC)c(OC)c2)C(C)C)cc1OC (stereo not given)	none (no result: 14-3-3 Bad PPI, Wee1 degr inh, Mdm2 ligase inh)
Oc1[nH]c2ccccc2c1C=Nc1ccc2c(c1)OCO2	Hck-Nef inh 51.9 | Hck Nef conf inactive
N#CC1=C(N)Oc2cc(N)ccc2C1C1CCCCC1 (stereo not given)	Hck-Nef inh 50.7 | Hck Nef conf inactive
Cc1ccccc1S(=O)(=O)N(CC(O)CN1C(=O)NC(C)(C)C1=O)c1ccccc1 (stereo not given)	none
O=C(c1cnn(C(=O)c2cccc(S(=O)(=O)N3CCOCC3)c2)c1)c1ccccc1O	Hck-Nef inh 129 | Hck Nef conf active
O=c1[nH]ncc(N/N=C\c2cccs2)c1Cl	Hck-Nef inh 59 | Hck Nef conf active
O=C(NCc1ccc(/C=c2\sc3n(c2=O)CCN=3)o1)C(=O)Nc1ccccc1	none
O=C(Oc1ccc(-c2cnc3ccccc3n2)cc1)c1cc([N+](=O)[O-])ccc1Cl	Hck-Nef inh 52.7 | Hck Nef conf active
C/C=C/c1ccc(OCCCn2cncn2)c(OC)c1	14-3-3 Bad PPI 74.1
O=C(O)[C@H]1CCCC[C@H]1C(=O)NCCc1ccccc1	none
COc1ccc(Nc2nc(C(=O)NCCCN3CCOCC3)cs2)cc1	none
Cn1cnc2c(N/N=C/c3cccs3)ncnc21	Hck-Nef inh 68.3 | Hck Nef conf active
CCO[C@H]1OC(C(=O)Nc2ccccc2)=C[C@@H](c2coc3ccccc3c2=O)[C@@H]1CCCO	none (no result: Mdm2 ligase inh)
CCOC(=O)c1c(NC(=O)/C=C\C(=O)O)sc(C)c1-c1ccccc1	Hck-Nef inh 56.8 | Hck Nef conf active
O=C(N/N=C\c1ccc(Cl)s1)C1COc2ccccc2O1 (stereo not given)	none
O=C1CSC(c2ccncc2)N1Cc1ccco1 (stereo not given)	none
CCOC(=O)COC(=O)c1ccc(O)cc1	none
CCOC(=O)C1C(=O)CC(C)(O)C(C(=O)OCC)C1/C=C/c1ccccc1 (stereo not given)	none
COc1cc(NS(=O)(=O)c2ccc(NC(=S)NC(=O)c3sc4ccccc4c3Cl)cc2)nc(OC)n1	Hck-Nef inh 63 | Hck Nef conf active
O=C(O)c1ccc2nc(-c3ccco3)c(-c3ccco3)nc2c1	Hck-Nef inh 51.8 | Hck Nef conf inactive
Cc1cccn2c(=O)c(/C=N/O)c(Nc3ccccc3F)nc12	14-3-3 Bad PPI 87, Hck-Nef inh 70 | Hck Nef conf inactive
O=C(O)CCCCCN1C(=O)/C(=C\c2ccc(-c3ccc(Cl)cc3)o2)SC1=S	14-3-3 Bad PPI 71
NS(=O)(=O)c1ccc(N=C2C(=O)Nc3ccccc32)cc1	none
CCc1ccc2c(c1)C(=O)C(=O)N2CC(=O)Nc1ccc(NC(=O)c2ccccn2)cc1	Hck-Nef inh 77.0 | Hck Nef conf active
O=C(N/N=C/c1ccc([N+](=O)[O-])cc1)c1cc(-c2ccc3c(c2)OCO3)n[nH]1	14-3-3 Bad PPI 76, Hck-Nef inh 64 | Hck Nef conf inactive
CCOC(=O)c1c(C)oc2c1c(C(c1ccncc1)N1CCOCC1)c(O)c1ccccc12 (stereo not given)	Hck-Nef inh 116.9 | Hck Nef conf active
O=C(CN(Cc1cccs1)C(=O)CNS(=O)(=O)c1ccc(Cl)cc1)NCC1CCCO1 (stereo not given)	Hck-Nef inh 53 | Hck Nef conf inactive
COC(=O)c1sc(NC(=O)/C=C/c2ccccc2Cl)nc1C	Hck-Nef inh 66.2 | Hck Nef conf inactive
COc1ccc(C(=O)Nc2nc3cc4c(cc3s2)OCCO4)c(OC)c1	none
COC(=O)c1cc(COc2ccc3ccc(=O)oc3c2)c(C)o1	none
CSc1nc(-c2ccco2)nn1S(=O)(=O)c1ccc(C)cc1	none
O=C(O)CSc1cc(C(=O)c2ccccc2O)cn2c(=O)c3c(-c4ccccc4)csc3nc12	Hck-Nef inh 60.8 | Hck Nef conf active
CCOC(=O)C1=C(C)N(c2ccccc2)C(=O)/C1=C\c1ccco1	none
CC(NC(=O)c1cccc(S(=O)(=O)N(C)C)c1)c1nc2ccccc2[nH]1 (stereo not given)	none
S=C(Nc1ccc(Cl)c(Cl)c1)NN1CCOCC1	none
COc1ccccc1/C=N\Nc1cn[nH]c(=O)c1Cl	Hck-Nef inh 61 | Hck Nef conf inactive
O=C1CN(c2nc3ccccc3n3cnnc23)CC(=O)N1CCc1ccccc1	none
O=C(NCc1n[nH]c(=S)n1-c1cccc(C(F)(F)F)c1)c1ccc(S(=O)(=O)N2CCCC2)cc1	none
S=C(c1ccc2c(c1)OCO2)N1CCCCCC1	none
COC(=O)C(C)Sc1nc2c(c(-c3ccc(OC)cc3)c1C#N)-c1ccccc1C2=O (stereo not given)	none (no result: 14-3-3 Bad PPI, Mdm2 ligase inh)
CCOC(=O)c1sc2nc3c(SCC(=O)O)cc(C(=O)c4ccccc4O)cn3c(=O)c2c1C	none
C/C=C/c1ccc(OCCOc2cc(C=O)ccc2OC)c(OC)c1	none
Cc1cc(C)c2nc(/N=C(\N)NC(=O)Nc3ccccc3)nc(C)c2c1	none
O=C(CCCN1C(=O)/C(=C/c2ccco2)SC1=S)Nc1cccc(C(=O)O)c1	Hck-Nef inh 81.7 | Hck Nef conf inactive
Cn1c2ccccc2c(=O)c2c(=O)n(Cc3ccco3)c(-c3ccc(C(C)(C)C)cc3)nc21	Hck-Nef inh 55.1 | Hck Nef conf inactive
CC1(OC(=O)C2CCCC2)C(=O)C=C2C=C(c3ccsc3)OC=C2C1=O (stereo not given)	Hck-Nef inh 61.7 (no result: Wee1 degr inh) | Hck Nef conf active
COC(=O)C(C)N1C(=O)S/C(=C/c2cc(C)n(C(C)C)c2C)C1=O (stereo not given)	Wee1 degr inh 9.4
CCOc1ccc(N2C(=O)CC(N(CCc3ccc(S(N)(=O)=O)cc3)C(C)=O)C2=O)cc1 (stereo not given)	none
O=C(COC(=O)C1(c2cccc(F)c2)CCCC1)NCc1ccc2c(c1)OCO2	none
COc1ccc(/C=N/NC(=O)c2cc(C(C)(C)C)[nH]n2)cc1COc1ccc(F)cc1F	Hck-Nef inh 58.2 | Hck Nef conf inactive
CC(=O)c1sc2nc(CSc3nnnn3-c3ccccc3)[nH]c(=O)c2c1C	Hck-Nef inh 53 | Hck Nef conf active
CCN1CCCc2cc(CN(CCN3CCOCC3)C(=S)Nc3cc(F)cc(F)c3)ccc21	Hck-Nef inh 55 | Hck Nef conf inactive
NN1C(=O)/C(=C\c2ccco2)SC1=S	Hck-Nef inh 77.7 | Hck Nef conf inactive
